From PubChem BioAssay
The list is not random: actives were taken first. Their share in the collection is about 2%.
HCV core dimer = HCV core protein dimerization inhibition; inhibition, % at 5 µM; hit rate 0.33% among 300,000; TR-FRET GST/Flag-core106 dimerization, 1536-well;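 active = inhibition above the mean of all tested compounds plus 3 SD, set per screening campaign, cut at about 45% in these data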
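System – GST-tagged and Flag-tagged HCV core protein residues 1-106 · Repeats – one well for each compound · Technique – TR-FRET 671 and 617 nm emission · Doses – one concentration, 5 µM, in 0.5% DMSO · Times – 4 h, 22.5 °C incubation · Also added – Eu donor and XL665 acceptor anti-tag antibodies · Measure – percent inhibition of core106 dimerization signal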
eIF4H FP inh = inhibitors of RNA binding by human eIF4H | hit rate 0.94% among 290,000 | inhibition, % at 35 µM | eIF4H fluorescence polarization binding assay;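 note: calls also rest on retests at 20 µM and on dose response follow-up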
PABP FP inh = PABP-poly(A) binding inhibition; PABP-poly(A) RNA binding, fluorescence polarization; inhibition, % at 35 µM; hit rate 1% among 290,000;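 note: calls also rest on retests at 20 µM and on dose response follow-up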
DNA FID counter = displaces DNA intercalator in HCV helicase counter-screen; DNA fluorescent intercalator displacement, fluorescence; hit rate 0.17% among 290,000; inhibition, % at 7.9 µM; in the data active = inhibition above about 37%;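 note: higher means more ethidium bromide displaced from hairpin DNA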
HCV NS3 hel inh = inhibitors of Hepatitis C virus NS3 helicase; NS3 helicase DNA unwinding, Cy5 molecular beacon fluorescence; inhibition, % at 10.9 µM; hit rate 0.56% among 290,000; AID 1800;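 active = inhibition above the mean of all tested compounds plus 3 SD, set per campaign, cut at about 35% in these data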
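System: Hepatitis C virus NS3 helicase domain fragment enzyme | Reagent: Annealed dual-labelled DNA beacon duplex, ATP-started | Compound dosing: 10.9 µM single point, 0.8% DMSO | Incubation: 1 h reaction at 25 °C, ATP-initiated | Technique: Cy5 fluorescence | Evaluation: Percent inhibition from t60/t0 fluorescence ratio | Benchmarks: Low DMSO, high thioflavine S at 110 µM | Replication: Singlicate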
MLLE-PAM2 inh = blocks PAM2 peptide binding to the PABP1 MLLE domain | P11940 | GST-MLLE / FITC-PAM2 fluorescence polarization | inhibition, % at 20 µM | hit rate 0.36% among 360,000; in the data active = inhibition above about 35%, passing the limit was not always enough
A number is an active result. Unless noted, the rule behind the calls is not given here.

`CN1CCC(N(C)c2ncnc3ccc(Br)cc23)CC1` gave eIF4H FP inh inactive, PABP FP inh inactive, DNA FID counter inactive, HCV NS3 hel inh inactive and MLLE-PAM2 inh inactive.
`O=C1NC(=O)C(=Cc2cc3c(cc2[N+](=O)[O-])OCO3)C(=O)N1` gave HCV core dimer inactive, eIF4H FP inh 98, PABP FP inh active, DNA FID counter inactive, HCV NS3 hel inh inactive and MLLE-PAM2 inh inactive.
For O=C1NC(=O)C(=Cc2ccccc2[N+](=O)[O-])C(=O)N1 the results were MLLE-PAM2 inh inactive.
For COc1ccc(-n2nnnc2C(c2cccs2)N2CCC3(CC2)C(=O)NCN3c2ccccc2)cc1 (stereo not given) the results were MLLE-PAM2 inh inactive.
For CC[N+](C)(CC)CCCCOc1ccc2c(c1)C(=O)c1cc(OCCCC[N+](C)(CC)CC)ccc1-2 the results were HCV core dimer inactive, eIF4H FP inh inactive, PABP FP inh inactive, DNA FID counter 88, HCV NS3 hel inh inactive and MLLE-PAM2 inh inactive.
Cc1ccc2cc(C=C(C#N)C#N)c(Cl)nc2c1 was read as HCV core dimer inactive, eIF4H FP inh inconclusive, PABP FP inh inactive, DNA FID counter inactive, HCV NS3 hel inh inactive and MLLE-PAM2 inh 53.
Screening CC(C)N1C(=O)CC2(CC[N+](C)(CCOC(=O)C(O)(c3ccccc3)c3ccccc3)CC2)C1=O (stereo not given) returned HCV core dimer inactive, eIF4H FP inh 1.2, PABP FP inh 61, DNA FID counter inactive, HCV NS3 hel inh inactive and MLLE-PAM2 inh inactive.
C(#CCN1CCCCC1)CN1CCCCC1 was read as MLLE-PAM2 inh inactive.
CC(=O)c1ccc2c(c1)C1C(Cl)C(Sc3ccccc3[N+](=O)[O-])CC1C(c1ccccc1[N+](=O)[O-])N2 (stereo not given) was read as HCV core dimer 54, eIF4H FP inh inactive, PABP FP inh inactive, DNA FID counter inactive, HCV NS3 hel inh inactive and MLLE-PAM2 inh inactive.
CC/C(=N\Nc1cccc2ccccc12)c1c(O)[nH]c(=O)[nH]c1=O was read as HCV core dimer inactive, eIF4H FP inh 54, PABP FP inh inactive, DNA FID counter inactive, HCV NS3 hel inh inactive and MLLE-PAM2 inh inactive.
For CCN1C(=O)/C(=C/c2ccc3c(c2)CCN3CCCCl)C(=O)NC1=S the results were HCV core dimer 84, eIF4H FP inh inactive, PABP FP inh inactive, DNA FID counter inactive, HCV NS3 hel inh inactive and MLLE-PAM2 inh inactive.
`C=Cn1ccnc1P(=S)(c1ccccc1)c1nccn1C=C` gave HCV core dimer inactive, eIF4H FP inh active, PABP FP inh inactive, DNA FID counter inactive, HCV NS3 hel inh inactive and MLLE-PAM2 inh inactive.
For C=CCn1cc(C=C2C(=O)NC(=O)NC2=O)c2ccccc21 the results were HCV core dimer inactive, eIF4H FP inh inconclusive, PABP FP inh inconclusive, DNA FID counter inactive, HCV NS3 hel inh inactive and MLLE-PAM2 inh inactive.
For C=C(C)CC1(CC)C(=O)NC(=S)NC1=O the results were MLLE-PAM2 inh inactive.
For CN(C)CCN=Cc1c(O)n(Cc2ccco2)c(=O)[nH]c1=O the results were HCV core dimer inactive, eIF4H FP inh inactive, PABP FP inh inactive, DNA FID counter inactive, HCV NS3 hel inh inactive and MLLE-PAM2 inh inactive.
CC(N)Cc1cn(Cc2ccccc2)c2ccccc12 (stereo not given) was read as HCV core dimer inactive, eIF4H FP inh inactive, PABP FP inh inactive, DNA FID counter inactive, HCV NS3 hel inh inactive and MLLE-PAM2 inh inactive.
CNc1cc(Cl)c2nonc2c1[N+](=O)[O-] was read as eIF4H FP inh inactive, PABP FP inh inactive, DNA FID counter inactive, HCV NS3 hel inh inactive and MLLE-PAM2 inh 40.
Screening O=C(N/N=C/c1c(O)n(CCC2=CCCCC2)c(=O)[nH]c1=O)c1ccccc1 returned HCV core dimer inactive, eIF4H FP inh inconclusive, PABP FP inh inactive, DNA FID counter inactive, HCV NS3 hel inh inactive and MLLE-PAM2 inh inactive.
`CCN1CCC(NCC2CCCCC2)CC1` gave HCV core dimer inactive, eIF4H FP inh inactive, PABP FP inh inactive, DNA FID counter inactive, HCV NS3 hel inh inactive and MLLE-PAM2 inh inactive.
`COC(=O)C1=C(c2ccc(OC(F)(F)F)cc2)C[C@@H]2CC[C@H]1N2C(=O)N1CCOCC1` gave MLLE-PAM2 inh inactive.
For O=C1c2ccccc2-c2cccc3cccc1c23 the results were MLLE-PAM2 inh 55.
CN1C(=O)C(=Cc2ccc(-c3cccc(Cl)c3)o2)C(=O)N(C)C1=O was read as HCV core dimer inactive, eIF4H FP inh inactive, PABP FP inh inactive, DNA FID counter inactive and HCV NS3 hel inh inactive.
`O=C(O)Cn1cc(/C=C2\C(=O)NC(=O)N(Cc3ccco3)C2=O)c2ccccc21` gave HCV core dimer inactive, eIF4H FP inh inconclusive, PABP FP inh 127, DNA FID counter inactive, HCV NS3 hel inh inactive and MLLE-PAM2 inh inactive.
